Bioassay records from PubChem.
UBC13 polyUb: UBC13 polyubiquitin chain formation inhibitors, primary screen, biochemical, TR-FRET, uHTS. Ubiquitin-conjugating enzyme E2 N (Homo sapiens), P61088. 0.47% of 330,000 active. inhibition, % at 20 µM; in the data active means inhibition above about 45%, passing the limit was not always enough
Target sequence (P61088 whole entry, looked up): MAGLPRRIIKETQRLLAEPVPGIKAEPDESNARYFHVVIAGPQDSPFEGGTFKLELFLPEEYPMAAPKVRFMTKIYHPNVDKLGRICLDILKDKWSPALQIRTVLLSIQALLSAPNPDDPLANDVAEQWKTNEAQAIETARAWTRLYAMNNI
TMEM16A inh: TMEM16A chloride channel inhibitors, primary screen, cell-based, HTS. AID 588511, 2011. HEK293 TMEM16A/YFP iodide influx fluorescence, ionomycin. 1.2% of 310,000 active. normalized B-score (activity score, 25-100; higher = stronger inhibition) at 10 µM. Anoctamin-1 (Mus musculus), Q8BHY3;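 active means ratio plate-corrected score three or more library SD toward inhibition, starting fluorescence score within five deviations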;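 further: score derived from kinetic fluorescence span divided by baseline fluorescence per well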
Apaf1 inhib: inhibitors of human Apaf-1 apoptosome, primary screen, biochemical, DEVD-Rh110 fluorescence, uHTS. 0.71% of 330,000 active. reconstituted apoptosome caspase-3 activity. Apoptotic protease-activating factor 1 (Homo sapiens), O14727. inhibition, % at 20 µM; active means inhibition of at least 40% at 20 µM;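 further: plate controls were DMSO wells for no effect and DEVD-CHO caspase inhibitor wells for full effect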
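System – cell-free apoptosome with Apaf-1, procaspase-3 and caspase-9 · Buffer or medium – pH 7.5 Hepes buffer with CHAPS, BSA, DTT · Also added – cytochrome c with DEVD-Rh110 · Times – 30 min compound preincubation, 50 min activation, room temperature · Technique – Rh110 fluorescence intensity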
TMEM16A act: TMEM16A chloride channel activators or potentiators, primary screen, cell-based, HTS; Anoctamin-1 (Mus musculus), Q8BHY3; HEK293 TMEM16A/YFP-H148Q/I152L, iodide quench fluorescence; active compounds read low; B-score at 10 µM; 0.3% of 340,000 active; AID 623877, 2012;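 active means fluorescence-ratio B-score plate-corrected deviation score at least 3 library SD below zero, with starting fluorescence score within 5 deviations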;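 further: channel opened by trigger with iodide after compound preincubation; score built on the fluorescence ratio of max minus min over baseline; more negative score means more quench and so TMEM16A activation or potentiation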
FID counter: compounds displacing fluorescent DNA intercalator, primary screen, artefact control for HCV NS3 helicase inhibitor project, biochemical, FID fluorescence; DNA fluorescent intercalator displacement; AID 1845, 2009; inhibition, % at 7.9 µM; 0.17% of 290,000 active; in the data active means inhibition above about 37%;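 further: 0% = vehicle and 100% = reference compound; higher means more ethidium bromide displaced from hairpin DNA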
Casp3 UBC13 ctr: CASP3 inhibitor validation, counterassay for project on UBE2N polyubiquitination blockers, biochemical, one dose | Recombinant caspase-3, Caspase-Glo 3/7 luminescence, 60 min | inhibition, % at 20 µM | shares compounds with UBC13 polyUb | 4% of 1,400 active;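 active means mean inhibition across replicates above about 26%, limit read from the data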;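 further: plate controls were DMSO with caspase-3 for no effect and DMSO wells lacking enzyme for full effect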
Target sequence (P42574 whole entry, looked up): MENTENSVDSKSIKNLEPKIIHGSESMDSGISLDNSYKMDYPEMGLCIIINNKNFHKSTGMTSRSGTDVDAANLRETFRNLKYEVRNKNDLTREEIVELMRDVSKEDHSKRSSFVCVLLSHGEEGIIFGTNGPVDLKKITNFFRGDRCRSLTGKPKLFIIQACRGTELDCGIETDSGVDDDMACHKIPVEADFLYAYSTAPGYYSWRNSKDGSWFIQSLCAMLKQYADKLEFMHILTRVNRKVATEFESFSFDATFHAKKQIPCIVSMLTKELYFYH
UBC13 conf: UBC13 polyubiquitination inhibitors, single-point retest, confirmation, biochemical, TR-FRET, single concentration; inhibition, % at 10 µM; 68% of 1,400 active; shares compounds with UBC13 polyUb; AID 488859, 2010; in the data active means inhibition above about 45%
Apaf-1 inh conf: Apaf-1 inhibitors, single-dose retest, confirmation, biochemical, fluorescence, DEVD-Rh110, 20 µM; shares compounds with Apaf1 inhib; reconstituted apoptosome, caspase-3 DEVD-Rh110 fluorescence; inhibition, % at 20 µM; 25% of 1,800 active;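 active means mean inhibition of at least 40% at 20 µM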;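 further: plate controls were DMSO wells for no effect and DEVD-CHO caspase inhibitor control wells for full effect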
Rh110 quench: Rh110 fluorescence interference by putative Apaf-1 inhibitors, confirmation, artefact control for Apaf-1 inhibitor project, biochemical, 20 µM | 1,800 tested, under 10 active | quenched caspase reaction | shares compounds with Apaf1 inhib | activation (fluorescence interference), % at 20 µM | AID 504615, 2011;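 active means signal rise of 40% or more at 20 µM, treated as a fluorescence artifact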
Apaf1 inh interf: fluorescence interference of Apaf-1 inhibitor hits, dose response, artefact control for Apaf-1 inhibitor project; shares compounds with Apaf1 inhib; fluorescence interference counterscreen, Apaf-1 assay format; IC50, µM; 460 tested, under 10 active; call rule not given here
* = called active by the depositor; i = inactive; / = no result shown. An excerpt weighted towards active compounds, which were near 2.4% of everything screened.

SMILES | UBC13 polyUb | TMEM16A inh | Apaf1 inhib | TMEM16A act | FID counter | Casp3 UBC13 ctr | UBC13 conf | Apaf-1 inh conf | Rh110 quench | others
S=c1[nH]ncn1/N=C/c1cccs1 | 13 | i | -26 | i | -2 | / | / | / | /
CCOC(=O)C1=C(c2ccccc2)NC(N)=NC1c1ccc(OCc2ccc(C(=O)OC)cc2)cc1 (stereo not drawn) | 55* | i | 61* | i | 13 | -4 | 92* | 62* | -8 | Apaf1 inh interf=>100
Cc1ncc([N+](=O)[O-])n1S(=O)(=O)c1cc(Cl)ccc1Cl | -4 | i | -5 | i | 2 | / | / | / | /
NCCCn1c(C(=O)c2cc(Cl)c(N)c(Cl)c2)c2ccccc2[n+]1[O-] | 97* | i | 6 | i | / | 1 | 100* | / | /
C[C@H](NC(=O)[C@@H]1CSC2c3ccccc3C(=O)N21)C(=O)NC1CCCCC1 (stereo partly drawn) | 2 | i | 11 | i | -25 | / | / | / | /
Cc1nn(-c2ccccc2)c2ncc(C(=O)c3cc(Cl)ccc3O)cc12 | -3 | i | 8 | i | 0 | / | / | / | /
FC(F)(F)c1cc(CCN2CCNC[C@@H]2Cc2ccccc2)cc(C(F)(F)F)c1 | 64* | i | 57* | i | / | 0 | 51* | 21 | 8
O=C(Cc1ncc(C(F)(F)F)cc1Cl)NCCc1ccccn1 | 14 | i | -4 | i | -1 | / | / | / | /
C#CCOCCOCCOCCNc1nc(N2CCN(C(=O)[C@H](Cc3cc4ccccc4[nH]3)n3cc([C@@H](N)CC(C)C)nn3)CC2)nc(N2CCN(C(=O)[C@H](Cc3cc4ccccc4[nH]3)n3cc([C@@H](N)CC(C)C)nn3)CC2)n1 | 106* | i | 71* | i | 64* | -1 | 105* | 25 | 20
CC[C@@H](C)[C@@H]1CN([C@@H](C)CN2CCC[C@H]2CN2C(N)=NC[C@@H]2Cc2ccccc2)C(=N)N1CCCC1CCCC1 | 71* | / | 62* | i | / | -2 | 73* | 2 | -2
CC(C)CC(C(=O)NC1CCCC1)N(Cc1ccc2c(c1)OCO2)C(=O)c1snc(C(N)=O)c1N (stereo not drawn) | 46* | i | 22 | i | 1 | -1 | 38 | / | /
Cc1cc[n+](CC(=O)c2ccc3c(c2)OCCO3)cc1 | 3 | i | -16 | i | 3 | / | / | / | /
C#CCOCCOCCOCCNc1nc(N2CCN(C(=O)[C@H]([C@@H](C)CC)n3cc(CCCCN)nn3)CC2)nc(N2CCN(C(=O)[C@H]([C@@H](C)CC)n3cc(CCCN=C(N)N)nn3)CC2)n1 | 53* | i | 46* | i | / | -2 | 48* | 3 | 5
CCOC(=O)c1cccc(OS(=O)(=O)Cc2ccccc2)c1 | 1 | i | -3 | i | / | / | / | / | /
Cc1ccccc1C1C(C#N)=C2NC(=O)c3c(sc4c3CCCCC4)N2C2=C1C(=O)CC(C)(C)C2 (stereo not drawn) | -25 | i | 38 | / | -15 | / | / | / | /
CCN(CC)CCOC(=O)c1ccc(N/C=C(/C#N)c2nc(-c3cc4ccccc4oc3=O)cs2)cc1 | 114* | i | 54* | i | 19 | 1 | 132* | 61* | 9 | Apaf1 inh interf=>100
CCCCN1C(=N)N([C@@H](CCC)CN2CCC[C@H]2CN2C(N)=NC[C@@H]2Cc2ccccc2)C[C@H]1[C@H](C)CC | 37 | / | 34 | i | / | / | / | / | /
CN(C)CCNC(=O)c1cc2c(s1)-c1ccc(Cl)cc1SC2 | 62* | i | 30 | i | 25 | -2 | 73* | / | /
C=CC(=O)Nc1ccc(N(C)c2ccnc(Nc3ccc(N4CCN(C)CC4)cc3)n2)cc1 | 85* | / | 62* | i | / | 2 | 77* | 25 | 6
C#CCOCCOCCOCCNc1nc(N2CCN(C(=O)CCCCCCCCCCNC(=O)Cn3cc(CCCCCN)nn3)CC2)nc(N2CCN(C(=O)CCCCCCCCCCNC(=O)[C@H]([C@@H](C)CC)n3cc(CCCCCN)nn3)CC2)n1 | 124* | 25* | 74* | -13* | / | -2 | 123* | 58* | 5 | Apaf1 inh interf=>100
C=CCn1c(SCc2ccc(C(=O)O)cc2)nc2sc(C)c(C)c2c1=O | 10 | i | 0 | i | -32 | / | / | / | /
Cc1ccc(-c2nnc(CSc3nnc(C)s3)o2)cc1 | 8 | i | -6 | i | -12 | / | / | / | /
Cc1cc(C)c(C)c(OCCCN(C)C)c1 | 8 | i | -1 | i | 7 | / | / | / | /
CS(=O)(=O)c1ncc(Cl)c(C(=O)Nc2ccc(N3CCOCC3)cc2)n1 | 45* | i | -8 | i | 3 | 11 | 33 | / | /
Cc1cccc(C)c1NC(=O)Cn1c(=O)n(CCCC(=O)NC2CCN(Cc3ccccc3)CC2)c(=O)c2ccccc21 | 85* | i | 2 | i | 8 | -2 | 105* | / | /
CCCN(c1ccccc1C(=O)O)S(=O)(=O)c1ccc2c(c1)n(C)c(=O)n2C | 1 | i | 2 | i | -11 | / | / | / | /
Cc1ccc2nc(-c3ccc(NC(=S)NC4CC(C)(C)NC(C)(C)C4)cc3)sc2c1 | 91* | i | 50* | i | 29 | 11 | 96* | 42* | 10 | Apaf1 inh interf=>100
